In brackets after ≈: the same amount, converted by molar mass. Where only a bound is given, the exact number is not on record here.

Results on 19 compounds are retold here after ChEMBL document CHEMBL1126125, “Synthesis and antibacterial activity of 1-(substituted pyrrolyl)-7-(substituted amino)-6-fluoro-1,4-dihydro-4-oxo-3- quinolinecarboxylic acids” (1992).

One test relates to Escherichia coli. The test can be described thus: In vitro antibacterial activity against Escherichia coli ATCC 25922. The format is functional. The method in brief:
(§1)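 Agar dilution MIC. Organisms grown overnight in brain-heart infusion broth at 37 °C. Compound stock of 5 mg/mL serially diluted two-fold in BHI agar, giving final test concentrations of 200 to […] μg/mL. Plates incubated 24 h at 37 °C. MIC read as the lowest concentration that inhibited visible growth.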

The next test relates to Staphylococcus aureus. The test can be described thus: In vitro antibacterial activity against Staphylococcus aureus ATCC 6538p. The format is functional. The method in brief:
as §1

Regarding `O=C(O)c1cn(-c2ccc([N+](=O)[O-])cc2)c2cc(Cl)c(F)cc2c1=O`, the MIC is 12.5 µg/mL (≈ 34.5 µM) against Escherichia coli and 6.25 µg/mL (≈ 17.2 µM) in the test with Staphylococcus aureus.

Regarding `CN1CCN(c2cc3c(cc2F)c(=O)c(C(=O)O)cn3-c2cc([N+](=O)[O-])cn2C)CC1`, the minimal inhibitory concentration (MIC) was determined as 3.12 µg/mL (≈ 7.28 µM) with Escherichia coli and 6.25 µg/mL (≈ 14.6 µM) with Staphylococcus aureus.

With `O=C(O)c1cn(-c2ccc([N+](=O)[O-])cc2)c2cc(N3CCCC3)c(F)cc2c1=O`, the MIC in the test with Escherichia coli and in the test on Staphylococcus aureus was above 100 µg/mL throughout.

Consider `Cn1cc(N)c(-n2cc(C(=O)O)c(=O)c3cc(F)c(N4CCNCC4)cc32)c1`, for which the minimal inhibitory concentration (MIC) was determined as 50 µg/mL (≈ 130 µM) with Escherichia coli and 100 µg/mL (≈ 259 µM) with Staphylococcus aureus.

On to `Cn1cc([N+](=O)[O-])cc1-n1cc(C(=O)O)c(=O)c2cc(F)c(N3CCCC3)cc21`, for which the MIC in the test on Escherichia coli is 12.5 µg/mL (≈ 31.2 µM); in the test with Staphylococcus aureus, 0.78 µg/mL (≈ 1.95 µM).

In the case of `Cn1cc(-n2cc(C(=O)O)c(=O)c3cc(F)c(N4CCCNCC4)cc32)c([N+](=O)[O-])c1`, the minimum inhibitory concentration (MIC) in the test on Escherichia coli and against Staphylococcus aureus was 100 µg/mL (≈ 233 µM) in each case.

Turning to `CN1CCN(c2cc3c(cc2F)c(=O)c(C(=O)O)cn3-c2ccc([N+](=O)[O-])cc2)CC1`, the results for the MIC in the test with Escherichia coli and in the test with Staphylococcus aureus were 12.5 µg/mL (≈ 29.3 µM) and 25 µg/mL (≈ 58.6 µM), respectively.

Consider `Cn1cc([N+](=O)[O-])cc1-n1cc(C(=O)O)c(=O)c2cc(F)c(Cl)cc21`, for which the results for the MIC in the test on Escherichia coli and in the test with Staphylococcus aureus were 100 µg/mL (≈ 273 µM) and 50 µg/mL (≈ 137 µM), respectively.

On to `Cn1cc(-n2cc(C(=O)O)c(=O)c3cc(F)c(N4CCCCC4)cc32)c([N+](=O)[O-])c1`, for which the figures for the minimal inhibitory concentration (MIC) with Escherichia coli and with Staphylococcus aureus were 100 µg/mL (≈ 241 µM) and 50 µg/mL (≈ 121 µM), respectively.

Take `CC1CCCN(c2cc3c(cc2F)c(=O)c(C(=O)O)cn3-c2cc([N+](=O)[O-])cn2C)C1` (stereo not drawn): the MIC was 100 µg/mL (≈ 233 µM) in the test on Escherichia coli and 3.12 µg/mL (≈ 7.29 µM) in the test on Staphylococcus aureus.

`CC1CN(c2cc3c(cc2F)c(=O)c(C(=O)O)cn3-c2cn(C)cc2[N+](=O)[O-])CCN1` (stereo not drawn): the minimum inhibitory concentration (MIC) with Escherichia coli and against Staphylococcus aureus was 100 µg/mL (≈ 233 µM) throughout.

As for `CN1CCN(c2cc3c(cc2F)c(=O)c(C(=O)O)cn3-c2cn(C)cc2[N+](=O)[O-])CC1`, the MIC against Escherichia coli and against Staphylococcus aureus was 100 µg/mL (≈ 233 µM) each time.

On to `Cn1cc(-n2cc(C(=O)O)c(=O)c3cc(F)c(N4CCCC4)cc32)c([N+](=O)[O-])c1`, for which the minimum inhibitory concentration (MIC) in the test with Escherichia coli and with Staphylococcus aureus was above 100 µg/mL throughout.

As to `Cn1cc(-n2cc(C(=O)O)c(=O)c3cc(F)c(Cl)cc32)c([N+](=O)[O-])c1`, the minimum inhibitory concentration (MIC) in the test on Escherichia coli and in the test on Staphylococcus aureus was 100 µg/mL (≈ 273 µM) throughout.

For the compound `Cn1cc(-n2cc(C(=O)O)c(=O)c3cc(F)c(N4CCNCC4)cc32)c([N+](=O)[O-])c1`, the minimal inhibitory concentration (MIC) in the test with Escherichia coli and in the test with Staphylococcus aureus was 100 µg/mL (≈ 241 µM) in each case.

For the compound `CC1CCN(c2cc3c(cc2F)c(=O)c(C(=O)O)cn3-c2cn(C)cc2[N+](=O)[O-])CC1`, the results for the MIC with Escherichia coli and against Staphylococcus aureus were above 100 µg/mL and 12.5 µg/mL (≈ 29.2 µM), respectively.

Regarding `CC1CCCN(c2cc3c(cc2F)c(=O)c(C(=O)O)cn3-c2ccc([N+](=O)[O-])cc2)C1` (stereo not drawn), the MIC against Escherichia coli and with Staphylococcus aureus was above 100 µg/mL each time.

As for `CC1CCCN(c2cc3c(cc2F)c(=O)c(C(=O)O)cn3-c2cn(C)cc2[N+](=O)[O-])C1` (stereo not drawn), the minimum inhibitory concentration (MIC) against Escherichia coli is above 100 µg/mL; against Staphylococcus aureus it was 25 µg/mL (≈ 58.4 µM).

With `CN1CCN(c2cc3c(cc2F)c(=O)c(C(=O)O)cn3-c2ccc(F)cc2)CC1` [DIFLOXACIN], the MIC in the test on Escherichia coli stood at 0.39 µg/mL (≈ 0.976 µM); in the test with Staphylococcus aureus, 0.195 µg/mL (≈ 0.488 µM).
